Assay results from different studies.
Protocols differ between the studies behind these lines.
KIT L576P: Mast/stem cell growth factor receptor Kit (KIT, Homo sapiens, UniProt P10721, L576P)
KIT V559D: Mast/stem cell growth factor receptor Kit (KIT, Homo sapiens, UniProt P10721, V559D)
KIT T670I/V559D: Mast/stem cell growth factor receptor Kit (KIT, Homo sapiens, UniProt P10721, T670I/V559D)
KIT A829P: Mast/stem cell growth factor receptor Kit (KIT, Homo sapiens, UniProt P10721, A829P)
KIT D816V: Mast/stem cell growth factor receptor Kit (KIT, Homo sapiens, UniProt P10721, D816V)
KIT: Mast/stem cell growth factor receptor Kit (KIT, Homo sapiens, UniProt P10721)
KIT autoinhibited: Mast/stem cell growth factor receptor Kit, autoinhibited (KIT, Homo sapiens, UniProt P10721)

Compound	target	read-out	method	concentration	remaining binding
CN1CCN(c2ccc(Nc3nccc(-c4ccccc4)n3)cc2C(F)(F)F)CC1	KIT L576P	binding	–	10 µM	0.45%
C[C@@]1(Cc2ccc(C#N)cc2)C(=O)N(c2cc(Cl)cc(Cl)c2)c2ncc(C(=O)NC3(c4nc(C5CCC5)no4)CC3)n21	KIT V559D	cell-free assay	competition with immobilised ligand	1 µM	99%
O=C(c1ccc(Nc2ncc(Cl)c(-c3ccc(Cl)s3)n2)cc1)N1CCC(N2CCCC2)CC1	KIT T670I/V559D	binding	competition with immobilised ligand	1 µM	0.75%
Cc1cc(NC(=O)c2cccc(S(F)(F)(F)(F)F)c2)cc(-n2ccn3nc(-c4cccnc4)cc23)c1	KIT A829P	cell-free assay	competition with immobilised ligand	1 µM	100%
c1cncc(-c2cccc(Nc3nccc(NC4CCCCC4)n3)c2)c1	KIT D816V	binding	competition with immobilised ligand	10 µM	0.75%
CO[C@@H](C)c1c(Nc2ccc([C@@H](N(C)C(=O)C3CCS(=O)(=O)CC3)C(F)(F)F)cc2)cnc2cc(Cl)nn12	KIT T670I/V559D	cell-free assay	competition with immobilised ligand	1 µM	82%
CCN1CCN(Cc2ccc(C(=O)Nc3ccc(C)c(Oc4ccc5c(c4)CC(=O)N5)c3)cc2C(F)(F)F)CC1	KIT V559D	binding	competition with immobilised ligand	1 µM	0.4%
O=C(Nc1c[nH]nc1C(=O)NC1CCNCC1)c1cc(F)cc(F)c1	KIT D816V	binding	competition with immobilised ligand	1 µM	100%
O=C(c1ccc(Nc2ncc(Cl)c(-c3cc4ccccc4s3)n2)cc1)N1CCC(N2CCCC2)CC1	KIT D816V	binding	competition with immobilised ligand	1 µM	13%
c1cnn2ncc(-c3ccnc(N4CCC45COC5)n3)c2c1	KIT A829P	binding	–	1 µM	61%
O=C(NCCCN1CCOCC1)c1ccc(Nc2ncc(Cl)c(-c3ccc(Cl)s3)n2)cc1	KIT	binding	competition with immobilised ligand	1 µM	0.05%
Nc1ncc2c(n1)-c1c([nH]c3ccc(C#CC4CC4)cc13)CCCC2	KIT V559D	binding	competition with immobilised ligand	1 µM	100%
COc1cnc(Nc2cccc(S(N)(=O)=O)c2)nc1N1CCN(c2ccccc2)CC1	KIT A829P	binding	competition with immobilised ligand	1 µM	65%
Cc1cnc(Nc2ccc(C(=O)N3CCC(N4CCCC4)CC3)cc2)nc1-c1cc2ccccc2s1	KIT L576P	binding	competition with immobilised ligand	1 µM	1%
C[C@@H]1CN(c2ccc3ncc(-c4ccc5[nH]nc(C6CC6)c5c4)n3n2)C[C@H](C)O1	KIT	binding	competition with immobilised ligand	50 nM	96%
F[C@@H]1CCN(c2nccc(-c3cnn4ncccc34)n2)C1	KIT L576P	binding	–	1 µM	92%
O=C(NCCCN1CCOCC1)c1ccc(Nc2nccc(-c3cc4ccccc4s3)n2)cc1	KIT V559D	binding	competition with immobilised ligand	1 µM	26%
CC(C)(C)c1ccc(-c2nc(CBr)nn2-c2cccc(O)c2)cc1	KIT D816V	cell-free assay	competition with immobilised ligand	10 µM	95%

Compound	target	read-out	method	concentration	remaining binding
CNC(=O)[C@@H]1CC[C@@H](n2c(-c3ccc4cnccc4c3)nc3ccc(C(=O)NCc4cccc(C(N)=O)c4)cc32)C1	KIT autoinhibited	binding	competition with immobilised ligand	1 µM	100%
O=C(N[C@H]1CCCCC/C=C\C2C[C@@]2(C(=O)O)NC(=O)[C@@H]2C[C@@H](Oc3ccncc3)CN2C1=O)OC1CCCC1 (stereo partly drawn)	Mast/stem cell growth factor receptor Kit (KIT, Homo sapiens, UniProt P10721, V559D/V654A)	binding	competition with immobilised ligand	1 µM	63%
O=C(NCC1CCOCC1)c1n[nH]cc1NC(=O)c1c(F)cccc1F	KIT autoinhibited	binding	competition with immobilised ligand	1 µM	100%
O=C(c1ccc(Nc2nccc(-c3cc4ccccc4s3)n2)cc1)N1CCC(N2CCCC2)CC1	Mast/stem cell growth factor receptor Kit (KIT, Homo sapiens, UniProt P10721, D816H)	binding	competition with immobilised ligand	1 µM	18%
CN(c1nccc(-c2cnn3ncccc23)n1)C1CC1	KIT D816V	binding	–	1 µM	85%
CN1CCN(c2ccc(Nc3nccc(-c4cccc([N+](=O)[O-])c4)n3)cc2C(F)(F)F)CC1	KIT D816V	binding	–	10 µM	1.1%
NS(=O)(=O)c1cc(NC(=O)C2(c3ccccc3Cl)CC2)ccc1Oc1cccc(Cl)c1	KIT A829P	cell-free assay	competition with immobilised ligand	1 µM	69%
C[C@@H]1CCN(c2nccc(-c3cnn4ncccc34)n2)C1	KIT	binding	–	1 µM	100%
COc1ncc2cc3ccccc3nc2c1C#N	KIT L576P	cell-free assay	competition with immobilised ligand	5 µM	100%
N[C@H]1CCN(c2nccc(-c3cnn4ncccc34)n2)C1	KIT T670I/V559D	binding	–	1 µM	100%
COc1cnc(Nc2cccc(S(N)(=O)=O)c2)nc1N1CCN(c2ccccc2)C(=O)C1	KIT A829P	binding	competition with immobilised ligand	1 µM	68%
Cc1cnn2ncc(-c3ccnc(N(C)C)n3)c2c1	KIT T670I/V559D	binding	–	1 µM	100%
COc1ccc2cc(OCC3(C(=O)O)CN(C(=O)c4ccc(F)cc4)C3)ccc2c1	KIT T670I/V559D	cell-free assay	competition with immobilised ligand	1 µM	100%
C=CC(=O)N1CCC(C(=O)NCC(=O)N2CCN(c3nc(-c4cnc(N)nc4C(F)F)nc(N4CCOCC4)n3)CC2)CC1	KIT D816V	binding	competition with immobilised ligand	1 µM	79%
CC(C)(O)c1cncc(-c2nc3ccc(F)cc3n2C2CC2)c1	KIT A829P	cell-free assay	competition with immobilised ligand	1 µM	100%
CN(C)c1nccc(-c2cnc3ncccn23)n1	KIT	binding	–	1 µM	69%
C[C@@H](c1ccc(-n2cnc3c(N)ncnc32)cc1)N1CCc2nn(C)c(Cc3ccccc3)c2C1=O	KIT A829P	binding	competition with immobilised ligand	0.1 µM	52%
CN1CCN(c2cnc3c(C4CCN(C(=O)c5ccc(OC(F)(F)F)cc5N)CC4)ncnc3c2)CC1	KIT autoinhibited	cell-free assay	competition with immobilised ligand	1 µM	85%
